Data taken from paper PMC5030192 (International journal of pharmaceutics, 2016).
Converted amounts (≈) assume the structure as drawn. Square brackets hold non-standard residues; d marks the D form. Peptide text beside a SMILES is read from it. Sar = CNCC(=O)O

Experiments:
PepT1 = test: [3H]-GlySar uptake, interaction with peptide transporter; format: cell-based
In short: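 Monolayers grown to 80–90% confluency (6–7 days after seeding 3 × 10⁶ cells) were washed thrice in DPBS pH 7.4 at 37°C. They were then incubated 30 min at 37°C with [3H]-GlySar in DPBS plus test compound (25µM) or cold GlySar (10mM). Ice-cold stop wash, lysis in 0.1% Triton-X/0.3% NaOH overnight, scintillation counting; uptake normalised to protein. n=4, mean ± S.D., Student t-test.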

P-gp = P-gp (Homo sapiens, UniProt P08183); test: [3H]-LPV cellular uptake in MDCK-MDR1 cells; format: cell-based
Sequence of P-gp (P08183 whole entry): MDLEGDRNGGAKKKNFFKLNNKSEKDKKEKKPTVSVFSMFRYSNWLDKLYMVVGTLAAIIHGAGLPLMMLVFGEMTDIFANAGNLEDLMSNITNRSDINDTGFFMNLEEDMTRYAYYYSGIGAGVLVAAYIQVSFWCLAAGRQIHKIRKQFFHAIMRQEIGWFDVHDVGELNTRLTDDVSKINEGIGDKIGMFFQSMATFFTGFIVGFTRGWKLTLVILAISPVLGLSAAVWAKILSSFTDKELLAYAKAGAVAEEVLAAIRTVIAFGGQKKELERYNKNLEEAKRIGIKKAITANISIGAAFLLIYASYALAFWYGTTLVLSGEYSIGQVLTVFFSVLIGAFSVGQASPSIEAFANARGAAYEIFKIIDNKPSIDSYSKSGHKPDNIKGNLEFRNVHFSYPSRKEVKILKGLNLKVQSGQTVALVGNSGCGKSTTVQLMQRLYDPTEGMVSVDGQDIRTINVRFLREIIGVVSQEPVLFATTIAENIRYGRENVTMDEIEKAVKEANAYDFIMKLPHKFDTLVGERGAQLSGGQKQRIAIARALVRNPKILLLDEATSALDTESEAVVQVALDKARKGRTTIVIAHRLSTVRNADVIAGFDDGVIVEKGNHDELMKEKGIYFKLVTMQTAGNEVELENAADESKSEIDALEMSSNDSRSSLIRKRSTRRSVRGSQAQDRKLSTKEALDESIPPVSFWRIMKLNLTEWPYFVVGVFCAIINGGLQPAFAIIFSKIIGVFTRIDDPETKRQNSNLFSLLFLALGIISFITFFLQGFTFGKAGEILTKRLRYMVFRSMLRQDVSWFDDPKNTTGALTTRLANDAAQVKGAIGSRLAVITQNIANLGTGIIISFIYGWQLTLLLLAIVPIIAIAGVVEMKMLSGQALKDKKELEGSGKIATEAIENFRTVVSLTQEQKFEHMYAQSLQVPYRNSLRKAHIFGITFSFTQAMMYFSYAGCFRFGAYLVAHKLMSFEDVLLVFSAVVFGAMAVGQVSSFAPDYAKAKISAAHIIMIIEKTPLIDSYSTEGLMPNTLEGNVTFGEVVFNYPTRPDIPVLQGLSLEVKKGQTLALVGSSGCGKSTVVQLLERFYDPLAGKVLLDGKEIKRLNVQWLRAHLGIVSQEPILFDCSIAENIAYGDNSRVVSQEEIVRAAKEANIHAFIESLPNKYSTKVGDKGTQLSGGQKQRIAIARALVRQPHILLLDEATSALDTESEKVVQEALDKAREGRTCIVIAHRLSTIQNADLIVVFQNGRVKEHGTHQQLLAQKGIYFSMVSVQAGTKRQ

MDCKII-WT cells = test: MTS based cytotoxicity assay
[1] = ref Patel, 2014, cited from earlier work
MRP2 = MRP2 (Homo sapiens, UniProt Q92887); test: [3H]-LPV cellular uptake in MDCK-MRP2 cells; format: cell-based
Sequence of MRP2 (Q92887 whole entry): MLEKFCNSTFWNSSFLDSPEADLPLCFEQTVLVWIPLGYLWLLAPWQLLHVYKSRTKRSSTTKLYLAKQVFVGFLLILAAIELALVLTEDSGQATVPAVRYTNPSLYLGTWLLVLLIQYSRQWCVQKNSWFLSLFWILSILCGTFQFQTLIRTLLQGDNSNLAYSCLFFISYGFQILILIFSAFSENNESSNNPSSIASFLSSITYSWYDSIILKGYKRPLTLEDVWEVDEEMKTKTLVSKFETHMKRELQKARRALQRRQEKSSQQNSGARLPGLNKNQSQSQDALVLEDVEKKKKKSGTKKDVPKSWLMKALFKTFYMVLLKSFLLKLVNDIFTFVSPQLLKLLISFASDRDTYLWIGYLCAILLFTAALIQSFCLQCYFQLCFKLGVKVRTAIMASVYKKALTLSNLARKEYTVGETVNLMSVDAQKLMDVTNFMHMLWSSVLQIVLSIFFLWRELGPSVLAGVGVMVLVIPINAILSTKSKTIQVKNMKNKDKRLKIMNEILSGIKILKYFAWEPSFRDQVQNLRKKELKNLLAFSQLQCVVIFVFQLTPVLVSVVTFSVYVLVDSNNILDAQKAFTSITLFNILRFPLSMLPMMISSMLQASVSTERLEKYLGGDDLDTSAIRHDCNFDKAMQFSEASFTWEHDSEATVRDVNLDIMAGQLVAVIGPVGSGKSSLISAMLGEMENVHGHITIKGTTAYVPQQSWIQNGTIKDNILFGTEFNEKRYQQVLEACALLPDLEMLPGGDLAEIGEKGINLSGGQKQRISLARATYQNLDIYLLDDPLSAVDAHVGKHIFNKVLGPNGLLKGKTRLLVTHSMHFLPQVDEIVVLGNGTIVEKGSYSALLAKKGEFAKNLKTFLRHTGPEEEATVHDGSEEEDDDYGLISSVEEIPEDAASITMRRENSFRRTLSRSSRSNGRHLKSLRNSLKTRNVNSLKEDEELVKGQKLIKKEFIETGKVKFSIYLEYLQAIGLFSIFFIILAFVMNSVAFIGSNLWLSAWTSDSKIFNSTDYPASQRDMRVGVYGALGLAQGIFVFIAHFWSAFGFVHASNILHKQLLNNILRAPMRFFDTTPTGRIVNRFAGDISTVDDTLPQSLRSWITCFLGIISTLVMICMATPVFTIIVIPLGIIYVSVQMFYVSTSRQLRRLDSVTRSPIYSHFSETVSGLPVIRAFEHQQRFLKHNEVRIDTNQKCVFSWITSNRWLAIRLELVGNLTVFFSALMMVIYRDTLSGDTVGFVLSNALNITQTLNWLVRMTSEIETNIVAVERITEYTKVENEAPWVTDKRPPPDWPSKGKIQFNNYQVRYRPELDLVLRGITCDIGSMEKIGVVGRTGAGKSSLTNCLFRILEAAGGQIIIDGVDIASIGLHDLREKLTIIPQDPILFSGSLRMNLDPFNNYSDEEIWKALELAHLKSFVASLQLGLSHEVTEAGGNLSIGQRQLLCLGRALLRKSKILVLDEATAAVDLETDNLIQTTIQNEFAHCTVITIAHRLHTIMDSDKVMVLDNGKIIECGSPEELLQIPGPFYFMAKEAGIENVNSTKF

PHT1 = test: [3H]-His uptake, interaction with peptide/histidine transporter; format: cell-based; conditions: 25µM; MDCK-MDR1, MDCK-MRP2, Caco-2
[2] = Solubility studies in distilled deionized water; format: physicochemical; conditions: thermodynamic from solid

With `CN(CC(=O)O)C(=O)CN` [GlySar, Glycylsarcosine] (H-Gly-[Sar]-OH) the “reduction in [3H]-GlySar uptake” value (PepT1; all cell lines (MDCK-MDR1, MDCK-MRP2, Caco-2), prodrug 25µM, cold GlySar 10mM) was 75%.
With `Cc1cccc(C)c1OCC(=O)N[C@@H](Cc1ccccc1)[C@@H](O)C[C@H](Cc1ccccc1)NC(=O)[C@H](C(C)C)N1CCCNC1=O` [LPV, Lopinavir] the “variation in [3H]-GlySar uptake in presence of compound” value (PepT1; 25µM, MDCK-MDR1, MDCK-MRP2, Caco-2) was “no such variation”, the “[3H]-LPV uptake with increasing concentrations of unlabelled compound” value (P-gp) was “dramatically elevated” and the “reduction in number of viable cells” value (MDCKII-WT cells; 100 µM, 4h incubation, MDCK-WT cells) was “Approximately 13%”. For the same compound, the “reduction in number of viable cells / cell viability” value (MDCKII-WT cells; 200 µM, 4h incubation, MDCK-WT cells) was about 36%, the Cytotoxicity (MDCKII-WT cells; 5–50 µM, 4h incubation, MDCK-WT cells) was “no cytotoxic effects” and the “mean residential time (MRT)” value ([1]; LPV itself dosed orally, rats) was 3.13 h. The “mean residential time (MRT) of regenerated LPV” value ([1]; regenerated after oral Val-Ile-LPV, rats) was 10.1 h, the “Area under the curve (AUC) of administered compound” value ([1]; single oral dose, Sprague Dawley rats) was 177 ± 5 µmol·min/L and the “[3H]-LPV uptake with increasing concentrations of unlabelled compound” value (MRP2) was “dramatically elevated”. For the same compound, the “variation in [3H]-L-His uptake in presence of compound” value (PHT1) was “no such variation” and the solubility at 24 h [2] was 49 ± 3 µg/mL (≈ 77.9 µM).
With `CC(C)(C)CC(C)(C)c1ccc(OCCO)cc1` [Triton-X] the “decrease in absorbance compared to negative control” value (MDCKII-WT cells; 0.1% Triton-X, positive control) was “about 70%”.
